Reference: ChEMBL document CHEMBL1154319, “Further studies on the chemistry of the flustra alkaloids from the bryozoan Flustra foliacea” (2009)
Calls of active or inactive are those of the source. The calls are words filed in the database; no cut-off is given here.

What was measured:
Escherichia coli [1] = test: Antibacterial activity against Escherichia coli ATCC 11775 at 0.9 mol by disk diffusion method; type: functional, organism-based
Outline: (§1)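 Compound dissolved in MeOH, applied to a 6 mm filter-paper disk and air-dried. Disk placed on an agar plate overgrown with the test organism. Growth-inhibition zone measured from the outer edge of the disk.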

Cyberlindnera jadinii [2] = test: Antifungal activity against Candida utilis ATCC 9950 at 0.9 mol by disk diffusion method; type: functional, organism-based; outline: as §1
Saccharomyces cerevisiae [3] = test: Antifungal activity against Saccharomyces cerevisiae ATCC 9763 at 0.9 mol by disk diffusion method; type: functional, organism-based; outline: as §1
Micrococcus luteus [4] = test: Antibacterial activity against Micrococcus luteus ATCC 49732 at 0.9 mol by disk diffusion method; type: functional, organism-based; outline: as §1
Saccharomyces cerevisiae [5] = test: Antifungal activity against Saccharomyces cerevisiae ATCC 9763 at 0.7 mol by disk diffusion method; type: functional, organism-based; outline: as §1
Cyberlindnera jadinii [6] = test: Antifungal activity against Candida utilis ATCC 9950 at 0.7 mol by disk diffusion method; type: functional, organism-based; outline: as §1
Escherichia coli [7] = test: Antibacterial activity against Escherichia coli ATCC 11775 at 0.7 mol by disk diffusion method; type: functional, organism-based; outline: as §1
Micrococcus luteus [8] = test: Antibacterial activity against Micrococcus luteus ATCC 49732 at 0.7 mol by disk diffusion method; type: functional, organism-based; outline: as §1
Micrococcus luteus [9] = test: Antibacterial activity against Micrococcus luteus ATCC 49732 at 1.3 mol by disk diffusion method; type: functional; outline: as §1
Cyberlindnera jadinii [10] = test: Antifungal activity against Candida utilis ATCC 9950 at 1.3 mol by disk diffusion method; type: functional; outline: as §1
Saccharomyces cerevisiae [11] = test: Antifungal activity against Saccharomyces cerevisiae ATCC 9763 at 1.3 mol by disk diffusion method; type: functional; outline: as §1
Escherichia coli [12] = test: Antibacterial activity against Escherichia coli ATCC 11775 at 1.3 mol by disk diffusion method; type: functional; outline: as §1
Cyberlindnera jadinii [13] = test: Antifungal activity against Candida utilis ATCC 9950 at 1.4 mol by disk diffusion method; type: functional; outline: as §1
Cyberlindnera jadinii [14] = test: Antifungal activity against Candida utilis ATCC 9950 at 1.5 mol by disk diffusion method; type: functional; outline: as §1
Escherichia coli [15] = test: Antibacterial activity against Escherichia coli ATCC 11775 at 1.5 mol by disk diffusion method; type: functional; outline: as §1
Micrococcus luteus [16] = test: Antibacterial activity against Micrococcus luteus ATCC 49732 at 1.5 mol by disk diffusion method; type: functional; outline: as §1
Saccharomyces cerevisiae [17] = test: Antifungal activity against Saccharomyces cerevisiae ATCC 9763 at 1.5 mol by disk diffusion method; type: functional; outline: as §1
Cyberlindnera jadinii [18] = test: Antifungal activity against Candida utilis ATCC 9950 at 1.2 mol by disk diffusion method; type: functional; outline: as §1
Micrococcus luteus [19] = test: Antibacterial activity against Micrococcus luteus ATCC 49732 at 1.2 mol by disk diffusion method; type: functional; outline: as §1
Saccharomyces cerevisiae [20] = test: Antifungal activity against Saccharomyces cerevisiae ATCC 9763 at 1.2 mol by disk diffusion method; type: functional; outline: as §1
Escherichia coli [21] = test: Antibacterial activity against Escherichia coli ATCC 11775 at 1.2 mol by disk diffusion method; type: functional; outline: as §1

C=CC(C)(C)[C@@]12CCN(C)[C@@H]1N(CN1c3cc(Br)ccc3[C@]3(C(C)(C)C=C)CCN(C)[C@H]13)c1cc(Br)ccc12
inhibition zone (IZ) (Escherichia coli [1]): inactive | inhibition zone (IZ) (Cyberlindnera jadinii [2]): inactive | inhibition zone (IZ) (Saccharomyces cerevisiae [3]): inactive | inhibition zone (IZ) (Micrococcus luteus [4]): inactive

C=CC(C)(C)[C@@]12CCN(C)[C@@H]1N(Cc1cc(Br)c3c(c1O)[C@]1(C/C=C(\C)CCC=C(C)C)CCN(C)[C@@H]1N3)c1cc(Br)ccc12
inhibition zone (IZ) (Saccharomyces cerevisiae [5]): inactive | inhibition zone (IZ) (Cyberlindnera jadinii [6]): inactive | inhibition zone (IZ) (Escherichia coli [7]): inactive | inhibition zone (IZ) (Micrococcus luteus [8]): inactive

CC(C)=CCC/C(C)=C/C[C@@]12CCN(C)[C@@H]1Nc1cccc(O)c12 [DEBROMOFLUSTRAMINE H]
inhibition zone (IZ) (Micrococcus luteus [9]): 23 mm | inhibition zone (IZ) (Cyberlindnera jadinii [10]): 28 mm | inhibition zone (IZ) (Saccharomyces cerevisiae [11]): 16 mm | inhibition zone (IZ) (Escherichia coli [12]): 22 mm

C=CC(C)(C)[C@@]12CCN(C)[C@@H]1N(C(C)=O)c1cc(Br)ccc12 [FLUSTRAMINE F]
inhibition zone (IZ) (Cyberlindnera jadinii [13]): 18 mm

CC(C)=CC[C@@]12CCN(C)[C@@H]1Nc1c(Br)ccc(O)c12 [FLUSTRAMINE I]
inhibition zone (IZ) (Cyberlindnera jadinii [14]): 29 mm | inhibition zone (IZ) (Escherichia coli [15]): 25 mm | inhibition zone (IZ) (Micrococcus luteus [16]): 29 mm | inhibition zone (IZ) (Saccharomyces cerevisiae [17]): 15 mm

CC(C)=CCc1cc(Br)c2c(c1O)[C@]1(CC=C(C)C)CCN(C)[C@@H]1N2 [FLUSTRAMINE L]
inhibition zone (IZ) (Cyberlindnera jadinii [18]): 30 mm | inhibition zone (IZ) (Micrococcus luteus [19]): 25 mm | inhibition zone (IZ) (Saccharomyces cerevisiae [20]): 20 mm | inhibition zone (IZ) (Escherichia coli [21]): 24 mm
